Reference: PubChem BioAssay AID449755 (Broad Institute, 2010)
Inconclusive results are not listed. Activity calls are given as the source filed them.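 The calls were made as follows: active = compounds raising caspase signal whose fitted AC50 is at most ten times the top tested dose; inconclusive = flat fit with 30 to 70% activity, or failed fit; inactive = the rest.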

system: HMC 1-8 low-A1 cells, caspase-3/7 luminescence, 3 h; assay: caspase activation in low-A1 HMC 1-8 cells, dose response, counter-screen for A1 inhibitor project, cell-based, caspase luminescence (AID 449755)
How it was run: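 Test system: low-A1 HMC 1-8 human cancer cell line; doses: compound delivered by pin transfer; timing: 3 h compound exposure, 37 °C/5% CO2, 1 h room-temperature detection; measured by: caspase-3/7 DEVD luminescence; evaluation: caspase activation as non-A1 counterscreen signal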

SMILES	AC50
CC(C)(C)c1ccc2c(c1)OC(C(=O)N/N=C\c1ccc[nH]1)CO2 (stereo not given)	> 35 µM (inactive)
O=C1/C(=C/c2ccc(N3CCOCC3)o2)SC(=Nc2ccccc2)N1CCc1c[nH]c2ccccc12	> 35 µM (inactive)
Cc1cccc(NC(=O)/C(C#N)=C/c2cn(CC(=O)NCc3ccco3)c3ccccc23)c1	> 35 µM (inactive)
Cc1nn(-c2ccccc2)c(Cl)c1CN(C(=O)CCl)c1ccc(Cl)cc1	> 35 µM (inactive)
COc1ccc(S(=O)(=O)N2CC(O)CC2C(=O)OCC(=O)Nc2ccc(Cl)cn2)cc1 (stereo not given)	> 35 µM (inactive)
CCN(C(=O)CCN1C(=O)c2ccccc2S1(=O)=O)c1ccccc1	> 35 µM (inactive)
Oc1ccc(/C=N/N2CCN(C3c4ccccc4-c4ccccc43)CC2)cc1O	> 35 µM (inactive)
CC(=O)OC(C)(C)/C=C/C(=O)C(C)(O)C1[C@H](O)C[C@@]2(C)C3CC=C4C(CC[C@@H](O)C4(C)C)[C@]3(CO)C(=O)C[C@]12C (stereo not given in full)	> 35 µM (inactive)
COc1ccccc1-c1cn[nH]c1-c1ccc(OCc2ccccc2)cc1O	> 35 µM (inactive)
CC(C)CCN(C(=O)Cc1ccc(Cl)c(Cl)c1)c1c(N)n(Cc2ccccc2)c(=O)[nH]c1=O	24.3 µM
CCCCN1C(=O)/C(=C2/Sc3ccccc3N2C)S/C1=N\c1ncn[nH]1	> 35 µM (inactive)
COC(=O)c1ccc2c(c1)C(C)(C)C(/C=C/c1ccccc1O)=[N+]2C	8.58 µM
COc1cc2ncnc(NCc3ccc(F)cc3)c2cc1OC	> 35 µM (inactive)
Cc1ccc(C(=O)/C=C/C(=O)c2ccc(C)cc2)cc1	> 35 µM (inactive)
COc1ccc(-c2c(C#N)c(N)nc(Sc3ccc(Cl)cc3)c2C#N)cc1	> 35 µM (inactive)
Cc1c(C=O)c(C=O)c(C)n1Cc1ccccc1	> 35 µM (inactive)
CCS(=O)(=O)c1ncc(Cl)c(C(=O)Nc2ccccc2OC)n1	> 35 µM (inactive)
Cc1cc(C)n(-c2nc(Nc3ccccc3C)nc(-n3nc(C)cc3C)n2)n1	> 35 µM (inactive)
O=C(Nc1ccc([N+](=O)[O-])cc1)c1nc[nH]c1C(=O)NC1CCCCC1	> 35 µM (inactive)
O=C(NC[C@H]1CCCO1)c1cccc2c1C(=O)c1ccc(-c3ccc(F)cc3OCc3ccccc3)cc1S2(=O)=O	> 35 µM (inactive)
CCOC(=O)/C(=C\c1cccnc1)C(=O)c1cc(C(C)=O)c(Nc2ccccc2)s1	> 35 µM (inactive)
CCOC(=O)COc1ccccc1/C=C\[N+](=O)[O-]	> 35 µM (inactive)

SMILES	AC50
COc1cc(NC(=O)c2ccc(Cl)cc2Cl)ccc1-c1cc2ccccc2oc1=O	> 35 µM (inactive)
COc1ccc(OC[C@@H](O)CNC(=O)c2cccc3c2C(=O)c2ccc(-c4ccc(F)cc4OCc4ccccc4)cc2S3(=O)=O)cc1	> 35 µM (inactive)
Cc1cccc(Nc2nc(N)c([N+](=O)[O-])c(N3CCCC(C)C3)n2)c1 (stereo not given)	> 35 µM (inactive)
COc1ccc(OC)c(NC(=O)c2cc(-c3cc(C)ccc3O)n[nH]2)c1	> 35 µM (inactive)
CC(C)Cn1c(O)c(/C=C2\C=NN=C2c2ccccc2)sc1=S	> 35 µM (inactive)
COc1ccc(NC(=O)c2cccc3c2C(=O)c2ccc(-c4ccc(F)cc4OCc4ccccc4)cc2S3(=O)=O)cc1	> 35 µM (inactive)
COc1cc(NC(=O)c2ccccc2F)ccc1NC(=O)c1cc2ccccc2o1	> 35 µM (inactive)
COc1ccc(C[C@H]2NC[C@H](O)[C@H]2OC(C)=O)cc1	1.09 µM
COc1cc(NC(=O)c2cccc(C)c2)ccc1NC(=O)c1cc2ccccc2o1	> 35 µM (inactive)
CC(C)c1cccc(-c2ccc3c(c2)S(=O)(=O)c2cccc(C(=O)NC4CCCC4)c2C3=O)c1	> 35 µM (inactive)
O=C(N=Nc1c(O)[nH]c2ccc([N+](=O)[O-])cc12)c1cc(-c2ccccc2Cl)nc2ccccc12	> 35 µM (inactive)
Cc1ccc(Sc2c([N+](=O)[O-])c(=O)n(C)c3ccccc23)cc1	> 35 µM (inactive)
CC(=O)OC(C)(C)/C=C/C(=O)[C@](C)(O)C1[C@H](O)C[C@@]2(C)C3CC=C4C(C[C@H](O)C(=O)C4(C)C)[C@]3(C)C(=O)C[C@]12C (stereo not given in full)	> 35 µM (inactive)
CCn1c(SCC(=O)c2ccccc2)nnc1-c1cc2cc(Br)ccc2o1	> 35 µM (inactive)
CC1CC(C)CN(C(=O)c2ccc(-c3ccc([N+](=O)[O-])cc3)o2)C1 (stereo not given)	> 35 µM (inactive)
COc1ccc(Cn2c(SCc3ccc(C)cc3)nc3cc(OC)c(OC)cc3c2=N)cc1Cl	27.1 µM
CCOCCCNC(=O)c1ccc2c(c1)N=C(CC)c1cc(Br)ccc1S2	> 35 µM (inactive)
O=C(c1ccc(COc2ccc3ccccc3c2)o1)N1N=C(C(F)F)CC1(O)C(F)F (stereo not given)	> 35 µM (inactive)
COC(=O)CSc1nc(N)c2c3c(sc2n1)C(c1ccccc1)SC(c1ccccc1)C3 (stereo not given)	> 35 µM (inactive)
CC(C)(C)c1ccc(C(=O)Nc2ccc(O)c3c(=O)cc(-c4cccc(Cl)c4)oc23)cc1	> 35 µM (inactive)
Cc1ccc(C(=O)COC(=O)c2ccc3c(c2)C(=O)N(c2cccc4ncccc24)C3=O)cc1	24.3 µM
COc1cc(CN2CCN(c3cc(C)ccc3C)CC2)ccc1O	> 35 µM (inactive)

SMILES	AC50
CCOC(=O)c1ccc(-c2ccc(/C=N/NC(=O)CN(c3cccc(C)c3)S(C)(=O)=O)o2)cc1	> 35 µM (inactive)
Cc1ccc(C=C2C(Cl)=C(Cl)C(Cl)=C2Cl)cc1	12.9 µM
COc1cc(/C=C(/C#N)C(=O)Nc2ccc(Cl)cc2)ccc1Oc1nc(Cl)ncc1F	> 35 µM (inactive)
COc1ccc(NC(=S)NC(NC(=O)/C=C/c2ccccc2)C(Cl)(Cl)Cl)cc1 (stereo not given)	> 35 µM (inactive)
O=C(COc1ccccc1[N+](=O)[O-])Nc1ccc(NC(=O)c2cc3ccccc3o2)cc1	9.07 µM
CCc1nn(-c2cc(Oc3cccc4ccccc34)nc(-c3ccccc3)n2)c(N)c1C#N	> 35 µM (inactive)
COc1cc(/C=C(/C#N)c2nc3ccccc3[nH]2)ccc1OCC(=O)Nc1ccccc1C	3.01 µM
C=CC(=O)Nc1ccc(CN2C(=O)N(c3c(Cl)c(OC)cc(OC)c3Cl)Cc3cnc(NCCCCN(CC)CC)nc32)cc1	> 35 µM (inactive)
CC(C)c1ccc2[nH]c(O)c(N=NC(=O)c3cccc(S(=O)(=O)Nc4ccc(Cl)cc4)c3)c2c1	> 35 µM (inactive)
CC(C)(C)C1CCc2onc(C(=O)Nc3cccc(O)c3)c2C1 (stereo not given)	> 35 µM (inactive)
O=C(Oc1cccc(/C=N/Nc2nc(Nc3ccccc3)nc(N3CCOCC3)n2)c1)c1ccco1	> 35 µM (inactive)
COc1ccc(NC(=O)CSc2nc3ccc(Nc4nc(N5CCOCC5)nc(N5CCOCC5)n4)cc3s2)cc1	> 35 µM (inactive)
N#CC(C#N)=C1C=CC=CN1/C(=C\c1ccccc1Cl)C(=O)c1ccccc1	27.9 µM
COc1ccccc1C(=O)Nc1ccnn1C1CCN(Cc2cn(C)c3ccccc23)CC1	> 35 µM (inactive)
COc1ccc(C=C2C=C(C(C)(C)C)C(=O)C(C(C)(C)C)=C2)cc1OC	5.9 µM
COc1cc(C(=O)Nc2cc3c(cc2N2CCCCC2)n(C)c(=O)n3C)cc(OC)c1OC	> 35 µM (inactive)
Oc1[nH]c2ccc(Br)cc2c1N=NC(=S)Nc1ccc(F)cc1	> 35 µM (inactive)
O=C(NC1CCCCC1)c1cccc2c1C(=O)c1ccc(-c3ccc(OC(F)(F)F)cc3)cc1S2(=O)=O	> 35 µM (inactive)
COc1ccc2c(c1)[nH]c1c(=O)n(/N=C/C3C(C)C=C(C)CC3C)c(=O)[nH]c12 (stereo not given)	> 35 µM (inactive)
CC1(C)C[C@H](O)[C@]2(CO)[C@H](O)C[C@]3(C)C(=CCC4[C@@]5(C)CC[C@H](O)C(C)(C)C5CC[C@]43C)[C@@H]2C1 (stereo not given in full)	> 35 µM (inactive)
COCc1cc(C)nc(SCC(=O)Nc2nc(C)cs2)c1C#N	> 35 µM (inactive)
Cc1ccc(C(=O)/C=C\C(=O)c2ccc(C)cc2)cc1	> 35 µM (inactive)

SMILES	AC50
CC(C)N=c1scc(-c2ccco2)n1/N=C/c1ccc(O)c(O)c1	> 35 µM (inactive)
Cc1nn(-c2ccccc2)c(C)c1/C=N/NC(=O)CSc1nc2ccccc2c(=O)n1-c1ccc(Br)cc1	> 35 µM (inactive)
O=C(Nc1ccc2oc(-c3ccccc3)nc2c1)c1ccccc1F	> 35 µM (inactive)
COc1cc(NC(=O)c2ccccc2)c(OC)cc1NC(=O)Cc1ccc(Br)cc1	> 35 µM (inactive)
CCc1ccccc1NC(=O)C(CC)Sc1nc2cc3c(cc2c(=O)n1Cc1ccco1)OCO3 (stereo not given)	> 35 µM (inactive)
CN1C2CCC1/C(=C/c1ccccn1)C(=O)/C2=C\c1ccccn1	> 35 µM (inactive)
Cc1ccc(NC(=S)NC(NC(=O)Cc2cccc3ccccc23)C(Cl)(Cl)Cl)cc1 (stereo not given)	27 µM
CCc1nnc(NC(=O)CSc2nc(-c3ccccc3)cc(-c3ccc(F)cc3)c2C#N)s1	> 35 µM (inactive)
Cc1cc(C(=O)CCl)c(C)n1CCc1ccc(Cl)cc1	> 35 µM (inactive)
CCC(Sc1nc2cc3c(cc2c(=O)n1Cc1ccco1)OCO3)C(=O)Nc1cccc(OC)c1 (stereo not given)	> 35 µM (inactive)
CN(C)C/C=C(\c1ccc(Br)cc1)c1cccnc1	> 35 µM (inactive)
O=C1C2C3C=CC(CO)(O3)C2C(=O)N1c1ccc(-c2ccccc2)cc1 (stereo not given)	> 35 µM (inactive)
CCOC(=O)/C=c1\s/c(=C\c2ccc(C(=O)OC)cc2)c(=O)n1CC(=O)Nc1ccccc1	> 35 µM (inactive)
COc1ccccc1CCNC(C)CCc1ccc(O)cc1 (stereo not given)	> 35 µM (inactive)
CC1=NNC(=O)/C1=C\c1cn(-c2ccccc2)nc1-c1cccs1	> 35 µM (inactive)
CCOC(=O)c1c(C)oc2c1c(CN1CCN(C(=O)OCC)CC1)c(O)c1ccccc12	26.3 µM
N#Cc1cccnc1N1CCN(C(=O)c2cccc3c2C(=O)c2ccc(-c4ccc(Cl)c(C(F)(F)F)c4)cc2S3(=O)=O)CC1	> 35 µM (inactive)
CSC[C@@H]1NC(=S)N(c2ccc(C)cc2)C1=O	> 35 µM (inactive)
C=C1/C=C(\C)[C@](C)(O)C[C@H](O)CC(=O)[C@H](O)[C@@H](O)[C@H](C)C[C@H](C)OC(=O)/C(C)=C/CC/C=C/[C@@H]2O[C@H]2C[C@H](C)C1	> 35 µM (inactive)
